Laboratory results published in ChEMBL document CHEMBL4270513, “Replacement of Arg with Nle and modified D-Phe in the core sequence of MSHs, Ac-His-D-Phe-Arg-Trp-NH2, leads to hMC1R selectivity and pigmentation” (Eur J Med Chem, 2018).
Calls of active or inactive are those of the source. The calls are words filed in the database; no cut-off is given here. Square brackets hold non-standard residues; d marks the D form. Peptide text beside a SMILES is read from it. dPhe(4-CF3) = N[C@H](Cc1ccc(C(F)(F)F)cc1)C(=O)O; dPhe(4-Br) = N[C@H](Cc1ccc(Br)cc1)C(=O)O; dPhe(4-Cl) = N[C@H](Cc1ccc(Cl)cc1)C(=O)O; dPhe(4-F) = N[C@H](Cc1ccc(F)cc1)C(=O)O; d2Nal = N[C@H](Cc1ccc2ccccc2c1)C(=O)O; Nle = CCCC[C@H](N)C(=O)O

Legend:
[1] = target: T1, Melanocyte-stimulating hormone receptor (Homo sapiens, UniProt Q01726); assay: Displacement of [125I]-[Nle4,d-Phe7]-alpha-MSH from human MC1R expressed in HEK293 cells at 10 uM after 40 mins by gamma counting analysis relative to control; format: cell-based
Summary of the method: (§1)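 Binding efficiency = maximal % displacement of [125I]-NDP-α-MSH observed at 10 μM peptide; 0% displacement at 10 μM scored as no binding.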
Target sequence in this assay (Q01726 whole entry, looked up): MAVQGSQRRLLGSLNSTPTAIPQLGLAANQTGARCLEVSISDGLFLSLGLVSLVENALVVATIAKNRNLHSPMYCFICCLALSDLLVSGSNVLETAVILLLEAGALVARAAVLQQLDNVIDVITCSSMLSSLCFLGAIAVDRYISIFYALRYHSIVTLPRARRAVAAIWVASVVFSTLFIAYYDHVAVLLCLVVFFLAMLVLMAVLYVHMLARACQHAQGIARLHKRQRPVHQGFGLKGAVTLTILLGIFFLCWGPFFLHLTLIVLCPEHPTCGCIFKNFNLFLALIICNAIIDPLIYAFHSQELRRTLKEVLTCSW

[2] = target: T1, Melanocyte-stimulating hormone receptor; assay: Agonist activity at human MC1R expressed in HEK293 cells at 10 uM after 3 mins by cAMP assay relative to MT-2; format: functional, cell-based
Summary of the method: (§2)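 cAMP produced at a single 10 μM peptide concentration, expressed as % of the response to MT-II run as control; 0% accumulation reported as no activity.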
Target sequence in this assay (Q01726 whole entry, looked up): as above

[3] = target: T2, Melanocortin receptor 3 (Homo sapiens, UniProt P41968); assay: Displacement of [125I]-[Nle4,d-Phe7]-alpha-MSH from human MC3R expressed in HEK293 cells at 10 uM after 40 mins by gamma counting analysis relative to control; format: cell-based; summary of the method: as §1
[4] = target: T2, Melanocortin receptor 3; assay: Agonist activity at human MC3R expressed in HEK293 cells at 10 uM after 3 mins by cAMP assay relative to MT-2; format: functional, cell-based; summary of the method: as §2
[5] = target: T3, Melanocortin receptor 5 (Homo sapiens, UniProt P33032); assay: Displacement of [125I]-[Nle4,d-Phe7]-alpha-MSH from human MC5R expressed in HEK293 cells at 10 uM after 40 mins by gamma counting analysis relative to control; format: cell-based; summary of the method: as §1
[6] = target: T3, Melanocortin receptor 5; assay: Agonist activity at human MC5R expressed in HEK293 cells at 10 uM after 3 mins by cAMP assay relative to MT-2; format: functional, cell-based; summary of the method: as §2
[7] = target: T1, Melanocyte-stimulating hormone receptor; assay: Displacement of [125I]-[Nle4,d-Phe7]-alpha-MSH from human MC1R expressed in HEK293 cells after 40 mins by gamma counting analysis; format: cell-based
Target sequence in this assay (Q01726 whole entry): as the sequence (Q01726 whole entry, looked up) above

[8] = target: T1, Melanocyte-stimulating hormone receptor; assay: Agonist activity at human MC1R expressed in HEK293 cells after 3 mins by cAMP assay; format: functional, cell-based
Target sequence in this assay (Q01726 whole entry): as the sequence (Q01726 whole entry, looked up) above

[9] = target: T2, Melanocortin receptor 3; assay: Displacement of [125I]-[Nle4,d-Phe7]-alpha-MSH from human MC3R expressed in HEK293 cells after 40 mins by gamma counting analysis; format: cell-based
[10] = target: T2, Melanocortin receptor 3; assay: Agonist activity at human MC3R expressed in HEK293 cells after 3 mins by cAMP assay; format: functional, cell-based
[11] = target: T4, Melanocortin receptor 4 (Homo sapiens, UniProt P32245); assay: Displacement of [125I]-[Nle4,d-Phe7]-alpha-MSH from human MC4R expressed in HEK293 cells after 40 mins by gamma counting analysis; format: cell-based
[12] = target: T4, Melanocortin receptor 4; assay: Agonist activity at human MC4R expressed in HEK293 cells after 3 mins by cAMP assay; format: functional, cell-based
[13] = target: T3, Melanocortin receptor 5; assay: Displacement of [125I]-[Nle4,d-Phe7]-alpha-MSH from human MC5R expressed in HEK293 cells after 40 mins by gamma counting analysis; format: cell-based
[14] = target: T3, Melanocortin receptor 5; assay: Agonist activity at human MC5R expressed in HEK293 cells after 3 mins by cAMP assay; format: functional, cell-based
[15] = tested on: Anolis carolinensis; assay: Induction of pigmentation effect in lizard at 3 ug/g, ip at 1 hr post dose; format: functional, organism-based
Summary of the method: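 Anolis carolinensis lizards, peptide dissolved in saline at 1 mM, single intraperitoneal dose of 3 μg/g body weight; vehicle-injected animals as control. Skin colour change versus pre-injection appearance scored visually and photographed, followed up to 24 h.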

[16] = organism: Homo sapiens; assay: Selectivity ratio of EC50 for human MC3R to EC50 for human MC1R
[17] = organism: Homo sapiens; assay: Selectivity ratio of EC50 for human MC4R to EC50 for human MC1R
[18] = organism: Homo sapiens; assay: Selectivity ratio of EC50 for human MC5R to EC50 for human MC1R

T3 sequence (P33032 whole entry): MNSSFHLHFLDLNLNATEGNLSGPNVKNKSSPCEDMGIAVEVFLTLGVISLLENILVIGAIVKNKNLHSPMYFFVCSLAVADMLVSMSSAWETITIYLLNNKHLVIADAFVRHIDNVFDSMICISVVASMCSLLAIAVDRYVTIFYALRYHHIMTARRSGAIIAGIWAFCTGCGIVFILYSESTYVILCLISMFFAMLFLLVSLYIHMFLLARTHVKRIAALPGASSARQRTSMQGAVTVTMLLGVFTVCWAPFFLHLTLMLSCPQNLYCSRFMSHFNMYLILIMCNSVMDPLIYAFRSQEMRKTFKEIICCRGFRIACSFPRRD
T2 sequence (P41968 whole entry): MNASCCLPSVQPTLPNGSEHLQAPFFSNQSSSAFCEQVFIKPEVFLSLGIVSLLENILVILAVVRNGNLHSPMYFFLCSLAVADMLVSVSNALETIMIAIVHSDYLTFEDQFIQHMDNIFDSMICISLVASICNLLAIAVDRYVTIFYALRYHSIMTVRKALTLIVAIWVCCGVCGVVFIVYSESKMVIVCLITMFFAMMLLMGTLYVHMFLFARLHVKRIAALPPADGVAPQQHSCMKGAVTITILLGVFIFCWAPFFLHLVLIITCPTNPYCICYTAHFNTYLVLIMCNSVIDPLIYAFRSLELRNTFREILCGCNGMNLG
T4 sequence (P32245 whole entry): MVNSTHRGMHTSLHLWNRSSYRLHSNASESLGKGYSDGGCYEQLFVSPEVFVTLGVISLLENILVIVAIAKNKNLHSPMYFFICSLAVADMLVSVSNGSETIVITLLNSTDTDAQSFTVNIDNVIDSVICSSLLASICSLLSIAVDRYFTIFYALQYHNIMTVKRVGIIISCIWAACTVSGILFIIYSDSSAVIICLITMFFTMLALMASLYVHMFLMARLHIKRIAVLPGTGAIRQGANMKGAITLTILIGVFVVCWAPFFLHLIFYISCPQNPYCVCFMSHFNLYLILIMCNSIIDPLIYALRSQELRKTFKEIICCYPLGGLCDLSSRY

Structure (SMILES)	%max [1]	Activity [2]	%max [3]	Activity [4]	%max [5]	Activity [6]	IC50 [7]	EC50 [8]	IC50 [9]	EC50 [10]	IC50 [11]	EC50 [12]	IC50 [13]	EC50 [14]	Activity [15]	Ratio EC50 [16]	Ratio EC50 [17]	Ratio EC50 [18]
CC(=O)N[C@@H](Cc1cnc[nH]1)C(=O)N[C@H](Cc1ccccc1)C(=O)N[C@@H](CCCNC(=N)N)C(=O)N[C@@H](Cc1c[nH]c2ccccc12)C(N)=O	100%	100%	100%	100%	100%	63%												
CCCC[C@H](NC(=O)[C@@H](Cc1ccc(Cl)cc1)NC(=O)[C@@H]1CCCN1C(C)=O)C(=O)N[C@@H](Cc1c[nH]c2ccccc12)C(N)=O (Ac-P[dPhe(4-Cl)][Nle]W-NH2)	18%	63%	35%	23.1%	0%	0%	0.0019 µM	0.003 µM	> 1 µM	> 1 µM								
CCCC[C@H](NC(=O)[C@@H](Cc1ccc2ccccc2c1)NC(=O)[C@H](Cc1cnc[nH]1)NC(C)=O)C(=O)N[C@@H](Cc1c[nH]c2ccccc12)C(N)=O (Ac-H[d2Nal][Nle]W-NH2)	65%	100%	80%	17%	0%	0%	> 1 µM	0.418 µM	> 1 µM	0.255 µM	> 1 µM	0.133 µM						
CC(=O)N[C@@H](Cc1cnc[nH]1)C(=O)N[C@H](Cc1ccccc1)C(=O)N[C@@H](CCCN=C(N)N)C(=O)N[C@@H](Cc1c[nH]c2ccccc12)C(N)=O							0.105 µM	0.0043 µM	0.063 µM	0.0071 µM			0.109 µM	0.0039 µM				
CCCC[C@H](NC(=O)[C@@H](Cc1ccc(Br)cc1)NC(=O)[C@H](Cc1cnc[nH]1)NC(C)=O)C(=O)N[C@@H](Cc1c[nH]c2ccccc12)C(N)=O (Ac-H[dPhe(4-Br)][Nle]W-NH2)	61%	100%	51%	93%	0%	33%	0.154 µM	0.011 µM	0.224 µM	0.057 µM	0.053 µM	0.036 µM		> 1 µM				
CCCC[C@H](NC(=O)[C@@H](Cc1ccccc1)NC(=O)[C@@H]1CCCN1C(C)=O)C(=O)N[C@@H](Cc1c[nH]c2ccccc12)C(N)=O (Ac-P[dF][Nle]W-NH2)	0%	0%	65%	0%	0%	0%			> 1 µM									
CCCC[C@H](NC(=O)[C@@H](Cc1ccccc1)NC(=O)[C@H](Cc1cnc[nH]1)NC(C)=O)C(=O)N[C@@H](Cc1c[nH]c2ccccc12)C(N)=O (Ac-H[dF][Nle]W-NH2)	42%	100%	15%	100%	44%	48%	0.05 µM	0.052 µM	> 1 µM	0.12 µM	0.065 µM	0.928 µM	0.046 µM	0.037 µM				
CCCC[C@H](NC(=O)[C@@H](Cc1ccc(C(F)(F)F)cc1)NC(=O)[C@@H]1CCCN1C(C)=O)C(=O)N[C@@H](Cc1c[nH]c2ccccc12)C(N)=O (Ac-P[dPhe(4-CF3)][Nle]W-NH2)	0%	0%	33%	0%	0%	0%			> 1 µM		0.0021 µM							
CCCC[C@H](NC(=O)[C@@H](Cc1ccc(Br)cc1)NC(=O)[C@@H]1CCCN1C(C)=O)C(=O)N[C@@H](Cc1c[nH]c2ccccc12)C(N)=O (Ac-P[dPhe(4-Br)][Nle]W-NH2)	30%	39%	76%	23.1%	0%	0%	0.08 µM	> 1 µM	> 1 µM	> 1 µM	0.01 µM							
CCCC[C@H](NC(=O)[C@@H](Cc1ccc(C(F)(F)F)cc1)NC(=O)[C@H](Cc1cnc[nH]1)NC(C)=O)C(=O)N[C@@H](Cc1c[nH]c2ccccc12)C(N)=O (Ac-H[dPhe(4-CF3)][Nle]W-NH2)	49%	100%	62%	85%	37%	44%	0.339 µM	0.01 µM	0.09 µM	0.252 µM	0.835 µM	0.407 µM	0.037 µM	> 1 µM	Active	25	41	> 100
CCCC[C@H](NC(=O)[C@@H](Cc1ccc(Cl)cc1)NC(=O)[C@H](Cc1cnc[nH]1)NC(C)=O)C(=O)N[C@@H](Cc1c[nH]c2ccccc12)C(N)=O (Ac-H[dPhe(4-Cl)][Nle]W-NH2)	81%	100%	45%	87%	0%	52%	0.122 µM	0.0065 µM	> 1 µM	0.116 µM	> 1 µM	0.017 µM		0.433 µM				
CCCC[C@H](NC(=O)[C@@H](Cc1ccc(F)cc1)NC(=O)[C@@H]1CCCN1C(C)=O)C(=O)N[C@@H](Cc1c[nH]c2ccccc12)C(N)=O (Ac-P[dPhe(4-F)][Nle]W-NH2)	28%	46%	35%	56%	0%	0%	0.00074 µM	> 1 µM	0.0468 µM	> 1 µM								
CCCC[C@H](NC(=O)[C@@H](Cc1ccc(F)cc1)NC(=O)[C@H](Cc1cnc[nH]1)NC(C)=O)C(=O)N[C@@H](Cc1c[nH]c2ccccc12)C(N)=O (Ac-H[dPhe(4-F)][Nle]W-NH2)	33%	100%	13%	100%	0%	0%	0.243 µM	0.025 µM	> 1 µM	0.315 µM	> 1 µM	0.28 µM						
